In ChEMBL document CHEMBL5678814, “Novel Mps1 Kinase Inhibitors with Potent Antitumor Activity” (Mol Cancer Ther, 2016):
Activity calls are given as the source filed them. The calls are words filed in the database; no cut-off is given here.

Legend:
FaDu = experiment: Antiproliferative activity against human FaDu cells assessed as cell growth inhibition incubated for 96 hrs by crystal violet staining
A2780 = experiment: Antiproliferative activity against human A2780 cells assessed as cell growth inhibition incubated for 96 hrs by crystal violet staining; conditions: A2780, 96 h
[1] = Synergistic antitumor activity against human MAXF 1384 cells xenografted female athymic NMRI mouse model assessed as MTD at 2 mg/kg,po administered twice daily intermittent for 2 days on/5 days off measured after 48 hrs treatment in the presence of paclitaxel relative to control; assay type: functional; conditions: time 9 day
[2] = Antiproliferative activity against human HeLa-MaTu-ADR cells assessed as cell growth inhibition incubated for 96 hrs by crystal violet staining
HT1197 = experiment: Antiproliferative activity against human HT1197 cells assessed as cell growth inhibition incubated for 96 hrs by MTS assay; assay type: functional, cell-based; conditions: HT1197, 96 h
CAL-33 = experiment: Antiproliferative activity against human CAL-33 cells assessed as cell growth inhibition incubated for 96 hrs by crystal violet staining; conditions: CAL-33, 96 h
NCI-H1373 = experiment: Antiproliferative activity against human NCI-H1373 cells assessed as cell growth inhibition incubated for 96 hrs by crystal violet staining; conditions: NCI-H1373, 96 h
RPMI-2650 = experiment: Antiproliferative activity against human RPMI-2650 cells assessed as cell growth inhibition incubated for 96 hrs by crystal violet staining; conditions: RPMI-2650, 96 h
[3] = Oral bioavailability in male Wistar rat plasma at 0.5 mg/kg measured after 24 hrs by LC/-MS/MS analysis; assay type: ADME, organism-based
NCI-H1155 = experiment: Antiproliferative activity against human NCI-H1155 cells assessed as cell growth inhibition incubated for 96 hrs by crystal violet staining; conditions: NCI-H1155, 96 h
OCI-LY19 = experiment: Antiproliferative activity against human OCILY19 cells assessed as cell growth inhibition incubated for 96 hrs by MTS assay; assay type: functional, cell-based; conditions: OCI-LY19, 96 h
[4] = Toxicity in human A2780cis cells xenografted female athymic NMRI mouse model assessed as change in body weight at 2.5 mg/kg, po administered twice daily intermittent for 2 days on/5 days off; assay type: organism-based; conditions: in vivo, 168 h, time 7 day
Outline: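 A2780cis cells (2×10^6 in 100% Matrigel) implanted s.c. in athymic mice. Treatment started at ~30 mm2. Oral dosing twice daily, 2 days on/5 days off, with PEG 400/ethanol/Solutol vehicle controls. Dose based on individual body weight. Body weight monitored two to three times weekly as toxicity measure; >20% loss deemed toxic.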

Calu-6 = experiment: Antiproliferative activity against human Calu-6 cells assessed as cell growth inhibition incubated for 96 hrs by crystal violet staining; conditions: Calu-6, 96 h
IGROV-1 = experiment: Antiproliferative activity against human IGROV-1 cells assessed as cell growth inhibition incubated for 96 hrs by crystal violet staining; conditions: IGROV-1, 96 h
[5] = molecular target: Mitogen-activated protein kinase 9 (Homo sapiens, UniProt P45984); experiment: Binding affinity to JNK2 (unknown origin) assessed as dissociation constant
[6] = In vivo inhibition of Mps1 in NMRI mouse assessed as MTD at => 1 mg/kg,po administered twice daily for 2 days and measured after 3 days relative to control; assay type: functional; conditions: time 2 day
KU-19-19 = experiment: Antiproliferative activity against human KU-19-19 cells assessed as cell growth inhibition incubated for 96 hrs by MTS assay; assay type: functional, cell-based; conditions: KU-19-19, 96 h
SK-OV-3 = experiment: Antiproliferative activity against human SK-OV-3 cells assessed as cell growth inhibition incubated for 96 hrs by crystal violet staining; conditions: SK-OV-3, 96 h
OV-90 = experiment: Antiproliferative activity against human OV-90 cells assessed as cell growth inhibition incubated for 96 hrs by crystal violet staining; conditions: OV-90, 96 h
Granta-519 = experiment: Antiproliferative activity against human Granta-519 cells assessed as cell growth inhibition incubated for 96 hrs by MTS assay; assay type: functional, cell-based; conditions: Granta-519, 96 h
HCT-116 = experiment: Antiproliferative activity against human TP53 mutant HCT-116 cells assessed as cell growth inhibition incubated for 96 hrs by crystal violet staining; conditions: HCT-116, 96 h
MDA-MB-231 = experiment: Antiproliferative activity against human MDA-MB-231 cells assessed as cell growth inhibition incubated for 96 hrs by MTS assay; assay type: functional, cell-based; conditions: MDA-MB-231, 96 h
[7] = molecular target: Serine/threonine-protein kinase 38 (Homo sapiens, UniProt Q15208); experiment: Binding affinity to NDR1 (unknown origin) assessed as dissociation constant
HCT-15 = experiment: Antiproliferative activity against human HCT-15 cells assessed as cell growth inhibition incubated for 96 hrs by crystal violet staining; conditions: HCT-15, 96 h
A2780cis = conditions: Homo sapiens, dose 2.5 mg/kg, route po, time 7.0 day
JeKo-1 = experiment: Antiproliferative activity against human JeKo-1 cells assessed as cell growth inhibition incubated for 96 hrs by MTS assay; assay type: functional, cell-based; conditions: JeKo-1, 96 h
A673 = experiment: Antiproliferative activity against human A673 cells assessed as cell growth inhibition incubated for 96 hrs by MTS assay; assay type: functional, cell-based; conditions: A673, 96 h
OVCAR-8 = experiment: Antiproliferative activity against human OVCAR-8 cells assessed as cell growth inhibition incubated for 96 hrs by crystal violet staining; conditions: OVCAR-8, 96 h
A549 = experiment: Antiproliferative activity against human A549 cells assessed as cell growth inhibition incubated for 96 hrs by crystal violet staining; conditions: A549, 96 h
VCaP = experiment: Antiproliferative activity against human VCaP cells assessed as cell growth inhibition incubated for 96 hrs by MTS assay; assay type: functional, cell-based
DU-145 = experiment: Antiproliferative activity against human DU-145 cells assessed as cell growth inhibition incubated for 96 hrs by MTS assay; assay type: functional, cell-based; conditions: DU-145, 96 h
[8] = Antiproliferative activity against human HBL1 cells assessed as cell growth inhibition incubated for 96 hrs by MTS assay; assay type: functional, cell-based; conditions: HBL1, 96 h
RKO = experiment: Antiproliferative activity against human TP53 wildtype RKO cells assessed as cell growth inhibition incubated for 96 hrs by crystal violet staining
SK-MEL3 = experiment: Antiproliferative activity against human SK-MEL3 cells assessed as cell growth inhibition incubated for 96 hrs by crystal violet staining; conditions: SK-MEL3, 96 h

Sequence of Mitogen-activated protein kinase 9 (P45984 whole entry): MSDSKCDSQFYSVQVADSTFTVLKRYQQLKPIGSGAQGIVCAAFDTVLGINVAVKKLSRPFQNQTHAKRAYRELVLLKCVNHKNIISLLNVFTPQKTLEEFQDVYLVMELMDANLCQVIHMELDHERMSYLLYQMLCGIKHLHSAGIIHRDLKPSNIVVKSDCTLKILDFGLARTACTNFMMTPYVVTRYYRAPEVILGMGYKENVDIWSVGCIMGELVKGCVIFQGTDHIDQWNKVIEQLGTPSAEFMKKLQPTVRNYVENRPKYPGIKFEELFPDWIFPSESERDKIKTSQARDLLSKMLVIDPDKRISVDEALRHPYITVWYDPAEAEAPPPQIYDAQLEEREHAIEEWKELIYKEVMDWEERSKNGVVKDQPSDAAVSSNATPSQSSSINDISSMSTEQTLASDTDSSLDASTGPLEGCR
Sequence of Serine/threonine-protein kinase 38 (Q15208 whole entry): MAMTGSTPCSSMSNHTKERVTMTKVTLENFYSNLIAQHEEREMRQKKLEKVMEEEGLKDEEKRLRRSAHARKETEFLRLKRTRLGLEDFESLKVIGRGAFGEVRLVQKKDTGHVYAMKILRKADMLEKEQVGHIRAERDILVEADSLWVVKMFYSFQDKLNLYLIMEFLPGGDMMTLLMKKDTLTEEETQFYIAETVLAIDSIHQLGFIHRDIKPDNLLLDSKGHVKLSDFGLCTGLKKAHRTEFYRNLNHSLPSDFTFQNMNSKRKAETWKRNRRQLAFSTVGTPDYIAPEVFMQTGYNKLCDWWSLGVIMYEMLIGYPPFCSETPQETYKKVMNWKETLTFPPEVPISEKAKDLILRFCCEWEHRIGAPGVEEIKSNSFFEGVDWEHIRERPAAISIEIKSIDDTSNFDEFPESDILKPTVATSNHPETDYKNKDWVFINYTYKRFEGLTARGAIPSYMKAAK

`COc1cc(S(C)(=O)=O)ccc1Nc1nc2ccc(-c3ccc(NC(=O)[C@H](C)c4ccc(F)cc4)cc3)cn2n1` [BAY-1161909] gave an IC50 (FaDu) of 270 nM, an IC50 (A2780) of 69 nM and an MED [1] of 80%. For the same molecule, the IC50 [2] was 180 nM, the IC50 (HT1197) was greater than 3000 nM and the IC50 (CAL-33) was 110 nM. The IC50 (NCI-H1373) was 190 nM, the IC50 (RPMI-2650) was 51 nM and the bioavailability [3] was 49%. The IC50 (NCI-H1155) was 1400 nM, the IC50 (OCI-LY19) was 61 nM and the Activity [4] was “Non-Toxic”. It also gave an IC50 (Calu-6) greater than 3000 nM, an IC50 (IGROV-1) of 240 nM and a Kd [5] of 160 nM. The MED [6] was “>=40%”, the IC50 (KU-19-19) was 86 nM and the IC50 (SK-OV-3) was 3700 nM. The IC50 (OV-90) was 150 nM, the IC50 (Granta-519) was 240 nM and the IC50 (HCT-116) was 59 nM. It also gave an IC50 (MDA-MB-231) of 110 nM, a Kd [7] of 40000 nM and an IC50 (HCT-15) of 110 nM. For the same molecule, the inhibition (A2780cis) was “Active”, the IC50 (JeKo-1) was 65 nM and the IC50 (A673) was 93 nM. It also gave an IC50 (OVCAR-8) of 190 nM, an IC50 (A549) of 130 nM and an IC50 (VCaP) greater than 3000 nM. It also gave an IC50 (DU-145) of 160 nM, an IC50 [8] of 110 nM and an IC50 (RKO) of 39 nM. The IC50 (SK-MEL3) was 53 nM.
